Test results published in ChEMBL document CHEMBL5252646, “Novel thienocycloalkylpyridazinones as useful scaffolds for acetylcholinesterase inhibition and serotonin 5-HT6 receptor interaction” (Bioorg Med Chem, 2023).
Active and inactive are the calls of the source. The calls are words filed in the database; no cut-off is given here.

What was measured:
[1] = molecular target: T1, 5-hydroxytryptamine receptor 4 (Homo sapiens, UniProt Q13639); experiment: Antagonist activity at 5-HT4 receptor in human HeLa cells assessed as inhibition of intracellular calcium mobilization at 10 uM incubated for 2 hrs by FLIPR assay; format: cell-based
In short: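 HeLa cells stably expressing human 5-HT4, 20,000 per well, seeded the day before. Medium replaced with DMEM plus Calcium 6 dye, 2 h at 37 °C, then compounds and standard added. Intracellular calcium read by fluorescence (ex 480, em 540 nm) every second after a baseline. Duplicates.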

Acetylcholinesterase [2] = molecular target: T2, Acetylcholinesterase (Homo sapiens, UniProt P22303); experiment: Inhibition of human AChE using acetylthiocholine iodide as substrate preincubated with enzyme for 20 mins followed by substrate addition and measured for 5 mins by Ellman's spectrophotometric method
[3] = molecular target: T3, 5-hydroxytryptamine receptor 7 (Homo sapiens, UniProt P34969); experiment: Displacement of [3H]SB269970 from human 5-HT7 receptor expressed in HEK cell membrane incubated for 60 mins by microplate beta scintillation counting analysis; format: cell membranes
[4] = molecular target: T4, 5-hydroxytryptamine receptor 6 (Homo sapiens, UniProt P50406); experiment: Displacement of [3H]-LSD from human 5-HT6 receptor expressed in HEK cell membrane incubated for 60 mins by microplate beta scintillation counting analysis; format: cell membranes
In short: (§1)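 Membranes from HEK cells expressing human 5-HT6, 5 µg per well, with 2 nM [3H]-LSD, 60 min at 37 °C. Buffer 50 mM Tris-HCl, 10 mM MgCl2, 0.5 mM EDTA, pH 7.4. Nonspecific binding with 100 µM 5-HT. Filtered on GF/C, scintillation counted.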

[5] = molecular target: T5, 5-hydroxytryptamine receptor 1A (Homo sapiens, UniProt P08908); experiment: Displacement of [3H]-8-OH-DPAT from human 5-HT1A receptor expressed in HEK cell membrane incubated for 120 mins by microplate beta scintillation counting analysis; format: cell membranes
T5 sequence (P08908 whole entry): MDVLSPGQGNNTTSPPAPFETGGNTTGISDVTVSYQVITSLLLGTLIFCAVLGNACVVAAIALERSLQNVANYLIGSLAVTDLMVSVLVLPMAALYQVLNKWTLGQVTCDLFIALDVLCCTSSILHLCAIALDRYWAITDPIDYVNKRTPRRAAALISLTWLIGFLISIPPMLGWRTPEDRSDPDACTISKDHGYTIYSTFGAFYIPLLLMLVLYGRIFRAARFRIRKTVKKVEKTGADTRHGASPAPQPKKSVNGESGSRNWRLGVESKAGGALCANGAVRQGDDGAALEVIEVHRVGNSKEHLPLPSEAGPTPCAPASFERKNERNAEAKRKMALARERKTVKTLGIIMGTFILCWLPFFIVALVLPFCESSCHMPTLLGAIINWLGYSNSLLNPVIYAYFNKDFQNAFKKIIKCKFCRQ
In short: (§2)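 Membranes from HEK cells expressing human 5-HT1A, 10 µg per well, with 1 nM [3H]-8-OH-DPAT, 120 min at 37 °C. Buffer 50 mM Tris-HCl, 5 mM MgSO4, pH 7.4. Nonspecific binding with 10 µM 5-HT. Filtered on PEI-treated GF/C and washed, then scintillation counted. Duplicates.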

[6] = molecular target: T3, 5-hydroxytryptamine receptor 7; experiment: Displacement of [3H]SB269970 from human 5-HT7 receptor expressed in HEK cell membrane at 10 uM incubated for 60 mins by microplate beta scintillation counting analysis; format: cell membranes
In short: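 Membranes from HEK cells expressing human 5-HT7, 2 µg per well, with 2 nM [3H]-SB269970, 60 min at 37 °C. Buffer Tris-HCl 50 mM, 4 mM CaCl2, 1 mM ascorbic acid, 0.1 mM pargyline, pH 7.4. Nonspecific binding with 25 µM clozapine. Filtered, scintillation counted. Duplicates. Displacement as % at 10 µM.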

Cholinesterase [7] = molecular target: T6, Cholinesterase (Homo sapiens, UniProt P06276); experiment: Inhibition of human BChE using butyrylthiocholine iodide as substrate at 10 uM preincubated with enzyme for 20 mins followed by substrate addition and measured for 5 mins by Ellman's spectrophotometric method; details: time 25.0 min
[8] = molecular target: T4, 5-hydroxytryptamine receptor 6; experiment: Displacement of [3H]-LSD from human 5-HT6 receptor expressed in HEK cell membrane at 10 uM incubated for 60 mins by microplate beta scintillation counting analysis; format: cell membranes; in short: as §1
Cholinesterase [9] = molecular target: T6, Cholinesterase; experiment: Inhibition of human BChE using butyrylthiocholine iodide as substrate preincubated with enzyme for 20 mins followed by substrate addition and measured for 5 mins by Ellman's spectrophotometric method
Acetylcholinesterase [10] = molecular target: T2, Acetylcholinesterase; experiment: Competitive inhibition of human AChE using acetylthiocholine iodide as substrate preincubated with enzyme for 20 mins followed by varing concentrations of substrate addition and measured for 5 mins by Lineweaver-Burk plot analysis
In short: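 Human AChE, Ellman spectrophotometric method in 96-well format, run in triplicate. Kinetics: six acetylthiocholine concentrations (0.033 to 0.2 mM) crossed with four inhibitor concentrations (0–300 nM). Analysed by the Michaelis-Menten approach; kinetic parameters from nonlinear regression.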

[11] = molecular target: T1, 5-hydroxytryptamine receptor 4; experiment: Antagonist activity at 5-HT4 receptor in human HeLa cells assessed as inhibition of intracellular calcium mobilization incubated for 2 hrs by FLIPR assay; format: cell-based
In short: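 HeLa cells stably expressing human 5-HT4, seeded the day before at 20,000 cells/well. Medium replaced with DMEM plus Calcium 6 dye, then 2 h at 37 °C. Compounds and standard added afterwards. Fluorescence from intracellular calcium mobilization (ex 480 nm, em 540 nm) recorded every second after a baseline was set. Run in duplicate.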

[12] = molecular target: T7, 5-hydroxytryptamine receptor 1A (Homo sapiens) (UniProt P08908); experiment: Displacement of [3H]-8-OH-DPAT from human 5-HT1A receptor expressed in HEK cell membrane at 10 uM incubated for 120 mins by microplate beta scintillation counting analysis; format: cell membranes; in short: as §2
T7 sequence (whole entry): T5 sequence (P08908 whole entry)

T6 sequence (P06276 whole entry): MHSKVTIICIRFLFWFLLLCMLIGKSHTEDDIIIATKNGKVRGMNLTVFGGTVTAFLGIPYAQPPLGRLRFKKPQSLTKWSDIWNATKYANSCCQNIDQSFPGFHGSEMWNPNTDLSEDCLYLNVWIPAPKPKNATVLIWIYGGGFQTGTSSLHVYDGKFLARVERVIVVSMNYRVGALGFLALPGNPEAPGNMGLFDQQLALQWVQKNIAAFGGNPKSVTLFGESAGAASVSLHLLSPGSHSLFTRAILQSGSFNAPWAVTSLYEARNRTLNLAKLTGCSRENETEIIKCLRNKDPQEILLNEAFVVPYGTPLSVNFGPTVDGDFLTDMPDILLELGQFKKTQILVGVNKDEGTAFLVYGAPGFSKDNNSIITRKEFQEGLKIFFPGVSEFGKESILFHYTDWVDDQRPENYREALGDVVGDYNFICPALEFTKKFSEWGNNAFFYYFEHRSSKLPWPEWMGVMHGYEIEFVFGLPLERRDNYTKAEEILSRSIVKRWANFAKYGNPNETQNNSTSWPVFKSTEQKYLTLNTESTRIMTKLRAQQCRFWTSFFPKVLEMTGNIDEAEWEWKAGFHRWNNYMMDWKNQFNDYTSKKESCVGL
T1 sequence (Q13639 whole entry): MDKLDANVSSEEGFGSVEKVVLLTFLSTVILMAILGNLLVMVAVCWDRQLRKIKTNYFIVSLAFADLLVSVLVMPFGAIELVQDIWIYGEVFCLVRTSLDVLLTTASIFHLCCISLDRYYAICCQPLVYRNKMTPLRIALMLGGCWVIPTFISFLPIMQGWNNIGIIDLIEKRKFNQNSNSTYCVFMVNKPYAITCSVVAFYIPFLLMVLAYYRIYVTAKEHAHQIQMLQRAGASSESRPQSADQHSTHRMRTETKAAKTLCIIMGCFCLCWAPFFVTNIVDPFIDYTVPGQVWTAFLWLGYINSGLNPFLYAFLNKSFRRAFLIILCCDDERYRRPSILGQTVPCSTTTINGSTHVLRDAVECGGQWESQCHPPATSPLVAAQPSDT
T2 sequence (P22303 whole entry): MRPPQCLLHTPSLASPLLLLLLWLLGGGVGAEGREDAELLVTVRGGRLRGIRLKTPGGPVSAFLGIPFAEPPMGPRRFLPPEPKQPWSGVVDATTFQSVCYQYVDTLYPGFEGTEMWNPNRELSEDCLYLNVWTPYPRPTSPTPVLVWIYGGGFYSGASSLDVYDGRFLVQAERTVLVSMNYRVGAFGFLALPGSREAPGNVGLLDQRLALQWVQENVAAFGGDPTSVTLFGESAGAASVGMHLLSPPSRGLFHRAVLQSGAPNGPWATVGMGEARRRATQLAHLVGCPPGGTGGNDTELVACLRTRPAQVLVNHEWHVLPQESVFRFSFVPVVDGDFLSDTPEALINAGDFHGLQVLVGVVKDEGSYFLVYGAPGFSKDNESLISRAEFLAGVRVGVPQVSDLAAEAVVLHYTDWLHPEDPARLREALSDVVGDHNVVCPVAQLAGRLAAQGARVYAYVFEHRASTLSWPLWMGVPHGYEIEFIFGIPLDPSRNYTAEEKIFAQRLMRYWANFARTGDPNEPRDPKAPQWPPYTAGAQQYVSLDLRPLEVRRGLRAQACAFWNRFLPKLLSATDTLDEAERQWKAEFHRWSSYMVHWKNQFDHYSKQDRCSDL
T3 sequence (P34969 whole entry): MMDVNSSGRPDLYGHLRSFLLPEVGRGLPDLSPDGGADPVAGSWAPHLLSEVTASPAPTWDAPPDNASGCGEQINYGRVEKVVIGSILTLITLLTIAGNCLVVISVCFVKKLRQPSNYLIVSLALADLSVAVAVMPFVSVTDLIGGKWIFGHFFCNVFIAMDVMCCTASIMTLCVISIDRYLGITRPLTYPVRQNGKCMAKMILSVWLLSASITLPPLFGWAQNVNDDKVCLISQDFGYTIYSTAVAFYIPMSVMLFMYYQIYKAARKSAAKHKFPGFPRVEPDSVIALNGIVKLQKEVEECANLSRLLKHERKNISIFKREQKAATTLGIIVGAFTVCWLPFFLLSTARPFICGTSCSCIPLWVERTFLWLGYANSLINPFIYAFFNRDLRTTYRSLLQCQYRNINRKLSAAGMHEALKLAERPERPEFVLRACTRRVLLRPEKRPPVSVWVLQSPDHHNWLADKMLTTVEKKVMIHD
T4 sequence (P50406 whole entry): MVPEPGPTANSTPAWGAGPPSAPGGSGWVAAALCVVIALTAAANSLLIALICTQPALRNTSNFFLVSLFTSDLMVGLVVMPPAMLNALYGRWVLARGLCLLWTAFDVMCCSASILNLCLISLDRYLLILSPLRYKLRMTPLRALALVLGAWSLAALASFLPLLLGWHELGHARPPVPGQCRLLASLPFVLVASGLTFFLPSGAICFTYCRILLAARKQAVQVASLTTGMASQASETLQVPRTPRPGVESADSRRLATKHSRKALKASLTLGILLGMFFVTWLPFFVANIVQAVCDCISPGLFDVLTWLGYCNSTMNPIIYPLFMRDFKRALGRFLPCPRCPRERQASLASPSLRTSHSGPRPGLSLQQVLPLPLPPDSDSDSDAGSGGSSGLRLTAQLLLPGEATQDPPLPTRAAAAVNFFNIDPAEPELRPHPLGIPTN

Structure (SMILES)	inhibition [1]	IC50 (Acetylcholinesterase [2]) [nM]	Ki [3] [nM]	Ki [4] [nM]	Ki [5] [nM]	inhibition [6] [%]	inhibition (Cholinesterase [7])	inhibition [8] [%]	IC50 (Cholinesterase [9]) [nM]	Ki (Acetylcholinesterase [10]) [nM]	Ki [11] [nM]	inhibition ([6]; filed as antagonist) [%]	inhibition [12] [%]
O=C1CC2CCc3ccsc3C2=NN1CCCCN1CCN(Cc2cccc3c2ccn3S(=O)(=O)c2ccccc2)CC1 (centres undefined)	inactive	7610	2010	236	2840								
CCN(CC)CCCCN1N=C2c3sccc3CCC2CC1=O (centres undefined)		2930			8630	10	inactive	27					
O=C1CC2CCc3ccsc3C2=NN1CCN1CCN(Cc2ccccc2)CC1 (centres undefined)		170		1670	1080	26			5110	123			
Cn1cc(C(=O)OCC2CCN(CCNS(C)(=O)=O)CC2)c2ccccc21											1.4		
O=C1CC2CCc3ccsc3C2=NN1CCCCN1CCCC1 (centres undefined)		1160			3530	16	14%	33					
O=C1CC2CCc3ccsc3C2=NN1CCCCN1CCCCC1 (centres undefined)		2090			4300	18	9%	30					
O=C1CC2CCc3ccsc3C2=NN1CCCCCCCN1CCN(Cc2cccc3c2ccn3S(=O)(=O)c2ccccc2)CC1 (centres undefined)	16%	4560		87								43	33
O=C1CC2CCc3ccsc3C2=NN1CN1CCN(Cc2ccccc2)CC1 (centres undefined)		13600				23		28	5580				24
O=C1CC2Cc3ccsc3C2=NN1CCCCCN1CCN(Cc2cccc3c2ccn3S(=O)(=O)c2ccccc2)CC1 (centres undefined)	inactive	6890	1800	8.4	3580								
O=C1CC2CCc3ccsc3C2=NN1CCCCN1CCN(Cc2ccccc2)CC1 (centres undefined)		756	995	3300	496		45%						
O=C1CC2Cc3ccsc3C2=NN1CCCCCCCN1CCN(Cc2cccc3c2ccn3S(=O)(=O)c2ccccc2)CC1 (centres undefined)	inactive	7180	3760	80	6620								
O=C1CC2CCc3sccc3C2=NN1CCCCN1CCN(Cc2ccccc2)CC1 (centres undefined)		860							3300				
O=C1CC2CCc3ccsc3C2=NN1CCCCCCN1CCN(Cc2cccc3c2ccn3S(=O)(=O)c2ccccc2)CC1 (centres undefined)	12%	9800		102		33							23
O=C1CC2CCc3ccsc3C2=NN1Cc1ccc(CN2CCN(Cc3ccccc3)CC2)cc1 (centres undefined)		3650	2110	1260	786				9700				
O=C1CC2Cc3ccsc3C2=NN1CCCCN1CCN(Cc2cccc3c2ccn3S(=O)(=O)c2ccccc2)CC1 (centres undefined)	26%	3550	2020	193	4610								
O=C1CC2Cc3ccsc3C2=NN1CCCCCCN1CCN(Cc2cccc3c2ccn3S(=O)(=O)c2ccccc2)CC1 (centres undefined)	inactive	9180		68	5160	39							
CN(C)CCCCN1N=C2c3sccc3CCC2CC1=O (centres undefined)		6360				24	inactive	36					37
O=C1CC2CCCc3ccsc3C2=NN1CCCCN1CCN(Cc2ccccc2)CC1 (centres undefined)		1230	976	1430	414				4130				
O=C1CC2CCc3ccsc3C2=NN1CCCCCN1CCN(Cc2cccc3c2ccn3S(=O)(=O)c2ccccc2)CC1 (centres undefined)	inactive	4440	1690	63									35
O=C1CC2Cc3ccsc3C2=NN1CCCCN1CCN(Cc2ccccc2)CC1 (centres undefined)		538	1000	3970	614		11%						
